Some results are limits rather than exact numbers.

Broadly, the inhibition is the drop in the measured response relative to a control, in per cent.

The subject of the assay is RAW264.7. Put plainly: Antiinflammatory activity in mouse RAW264.7 cells assessed as inhibition of lipopolysaccharide-induced nitric oxide production at 50 uM pre-incubated for 4 hrs before LPS challenge for 24 hrs by Griess assay. It counts as functional. Put shortly:
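RAW 264.7 murine macrophages grown in DMEM with 10% FBS, 2 mmol/L L-glutamine, penicillin/streptomycin, 37 °C, 5% CO2. Cells (5 × 10^5/mL) preincubated 8 h, given compound at 10 or 50 μM for 4 h, then LPS (final 1 μg/mL) for 24 h. Nitrite in supernatant measured by Griess reagent, absorbance 570 nm, against sodium nitrite standard; expressed as % inhibition.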
For orientation: Nitrite, measured by Griess reagent, commonly stands in for NO production.
Consider `COc1cc(O)c2c(=O)c(O[C@@H]3O[C@H](CO)[C@H](OC(=O)C[C@@](C)(O)CC(=O)O)[C@H](O)[C@H]3O[C@@H]3O[C@@H](C)[C@H](O)[C@@H](O)[C@H]3O)c(-c3ccc(O)cc3)oc2c1` [OXYTROFLAVOSIDE C], for which the inhibition at 50 µM was below 5%.

In the case of `COc1cc(O)c2c(=O)c(O[C@@H]3O[C@H](CO)[C@H](O)[C@H](OC(=O)C[C@@](C)(O)CC(=O)O)[C@H]3O[C@@H]3O[C@@H](C)[C@H](O)[C@@H](O)[C@H]3O)c(-c3ccc(O)cc3)oc2c1` [OXYTROFLAVOSIDE B], the inhibition at 50 µM was below 5%.

Regarding `COc1cc(O)c2c(=O)c(O[C@@H]3O[C@H](COC(=O)C[C@@](C)(O)CC(=O)O)[C@H](O)[C@H](O)[C@H]3O)c(-c3ccc(O)cc3)oc2c1` [OXYTROFLAVOSIDE D], the inhibition at 50 µM is below 5%.

Turning to `C[C@@H]1O[C@@H](OC[C@H]2O[C@@H](Oc3c(-c4ccc(O)cc4)oc4cc(O)cc(O)c4c3=O)[C@H](O)[C@@H](O)[C@H]2O)[C@H](O)[C@H](O)[C@H]1O`, the inhibition at 50 µM was below 5%.

Consider `C[C@@H]1O[C@@H](OC[C@H]2O[C@@H](Oc3c(-c4ccc(O)cc4)oc4cc(O[C@@H]5O[C@@H](C)[C@H](O)[C@@H](O)[C@H]5O)cc(O)c4c3=O)[C@H](O)[C@@H](O)[C@@H]2O)[C@H](O)[C@H](O)[C@H]1O`, for which the inhibition at 50 µM is below 5%.

With `COc1cc(O)c2c(=O)c(O[C@@H]3O[C@H](COC(=O)C[C@@](C)(O)CC(=O)O)[C@H](O)[C@H](O)[C@H]3O)c(-c3ccc(O[C@@H]4O[C@H](CO)[C@@H](O)[C@H](O)[C@H]4O)cc3)oc2c1` [OXYTROFLAVOSIDE E], the inhibition at 50 µM is below 5%.

With `COc1cc(O)c2c(=O)c(O[C@@H]3O[C@H](CO[C@@H]4O[C@@H](C)[C@H](O)[C@@H](O)[C@H]4O)[C@H](O)[C@H](O)[C@H]3O[C@@H]3O[C@@H](C)[C@H](O)[C@@H](O)[C@H]3O)c(-c3ccc(O)cc3)oc2c1` [OXYTROFLAVOSIDE G], the inhibition at 50 µM was below 5%.

For `COc1cc(O)c2c(=O)c(O[C@@H]3O[C@H](COC(=O)C[C@@](C)(O)CC(=O)O)[C@H](O)[C@H](O)[C@H]3O[C@@H]3O[C@@H](C)[C@H](O)[C@@H](O)[C@H]3O)c(-c3ccc(O)cc3)oc2c1` [OXYTROFLAVOSIDE A], the inhibition at 50 µM is below 5%.

Turning to `O=C(/C=C/c1ccccc1)c1ccc(O)cc1O` [2',4'-DIHYDROXYCHALCONE], the inhibition at 50 µM was 40.1%.

Regarding `COc1cc(O)c2c(=O)c(O[C@@H]3O[C@H](CO)[C@H](O)[C@H](O)[C@H]3O[C@@H]3O[C@@H](C)[C@H](O)[C@@H](O)[C@H]3O)c(-c3ccc(O)cc3)oc2c1` [OXYTROFLAVOSIDE F], the inhibition at 50 µM was below 5%.

As for `CC1O[C@@H](OC[C@H]2O[C@@H](Oc3c(-c4ccc(O)cc4)oc4cc(O)cc(O)c4c3=O)C(O[C@@H]3O[C@H](C)[C@H](O)C(O)C3O)C(O)[C@H]2O)C(O)[C@@H](O)[C@H]1O` (stereo partly specified) [MAURITIANIN], the inhibition at 50 µM is below 5%.

The values above are taken from ChEMBL document CHEMBL2069237, “3-Hydroxy-3-methylglutaryl flavonol glycosides from Oxytropis falcata” (2012).
